For assay [1], the system named is Acinetobacter baumannii. Nature of the assay: Antibacterial activity against fluoroquinolone resistant Acinetobacter baumannii isolate MMX2240 by CLSI M100-S17 protocol based method. The assay is classed as functional.
The test system of assay [2] is Acinetobacter baumannii. Nature of the assay: Antibacterial activity against wild type Acinetobacter baumannii ATCC BAA-747 by CLSI M100-S17 protocol based method. It counts as functional.
The test system of assay [3] is Klebsiella pneumoniae. Nature of the assay: Antibacterial activity against wild type Klebsiella pneumoniae ATCC 35657 by CLSI M100-S17 protocol based method. The assay is classed as functional.
Assay [4] relates to Escherichia coli. Nature of the assay: Selectivity ratio of MIC for wild type Escherichia coli ATCC 25922 in presence of HSA to MIC for wild type Escherichia coli ATCC 25922. The assay is classed as functional.
Assay [5] deals with Escherichia coli. Nature of the assay: Antibacterial activity against quinolone resistance Escherichia coli isolate ELZ4251 harboring gyrA/parC mutant by CLSI M100-S17 protocol based method. It counts as functional.
Assay [6] has as its system Escherichia coli. Nature of the assay: Antibacterial activity against wild type Escherichia coli ATCC 25922 in presence of HSA by CLSI M100-S17 protocol based method. The assay is classed as functional.
In assay [7] the test system is Escherichia coli. Nature of the assay: Antibacterial activity against wild type Escherichia coli ATCC 25922 by CLSI M100-S17 protocol based method. The assay is classed as functional.
Assay [8] relates to Escherichia coli. Nature of the assay: Antibacterial activity against fluoroquinolone resistant Escherichia coli SKM18 by CLSI M100-S17 protocol based method. It counts as functional.
Assay [9] in a line: Inhibition of His tagged Escherichia coli ATCC 25922 DNA gyrase A expressed in Escherichia coli BL21 (DE3) pLysS cells assessed as reduction in enzyme-mediated supercoiling of relaxed plasmid DNA pNO1 after 30 mins in presence of biotinylated TFO1 by fluorescence assay.
Assay [10] can be described thus: Inhibition of Escherichia coli DNA topoisomerase 4 assessed as reduction in decatenation activity using kinetoplast concatenated DNA as substrate after 30 mins by picogreen dye based fluorescence assay.
For assay [11], the system named is Acinetobacter baumannii. Nature of the assay: Antibacterial activity against aminoglycoside resistant Acinetobacter baumannii by broth microdilution method. It counts as functional. Put shortly:
(§1)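 MICs were determined by CLSI broth methods, except that organisms were grown in brain–heart–infusion medium. The panel comprised wild-type and resistant E. coli and A. baumannii strains, including 12 strains whose details are given by reference.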
(In general: In broth dilution the organism is exposed to a series of concentrations in liquid medium.)

For assay [12], the system named is Escherichia coli. Nature of the assay: Antibacterial activity against quinolone resistant Escherichia coli by broth microdilution method. The assay is classed as functional. The gist of the method: as §1
Assay [13] relates to Acinetobacter baumannii. Nature of the assay: Antibacterial activity against carbapenem resistant Acinetobacter baumannii by broth microdilution method. It counts as functional. The gist of the method: as §1
Assay [14] has as its system Escherichia coli. Nature of the assay: Antibacterial activity against beta-lactam resistant Escherichia coli by broth microdilution method. The assay is classed as functional. The gist of the method: as §1
For assay [15], the system named is Escherichia coli. Nature of the assay: Antibacterial activity against multidrug resistant Escherichia coli by broth microdilution method. It counts as functional. Put shortly: as §1
For assay [16], the system named is Acinetobacter baumannii. Nature of the assay: Antibacterial activity against beta-lactam resistant Acinetobacter baumannii by broth microdilution method. It counts as functional. The gist of the method:
as §1

Assay [17] relates to Escherichia coli. Nature of the assay: Antibacterial activity against aminoglycoside resistant Escherichia coli by broth microdilution method. It counts as functional. The gist of the method:
as §1

In assay [18] the test system is Escherichia coli. Nature of the assay: Antibacterial activity against wild type Escherichia coli by broth microdilution method. It counts as functional. Put shortly: as §1
The test system of assay [19] is Acinetobacter baumannii. Nature of the assay: Antibacterial activity against multidrug resistant Acinetobacter baumannii by broth microdilution method. It counts as functional. Put shortly: as §1
For assay [20], the system named is Acinetobacter baumannii. Nature of the assay: Antibacterial activity against quinolone resistant Acinetobacter baumannii by broth microdilution method. It counts as functional. Put shortly:
as §1

The test system of assay [21] is Acinetobacter baumannii. Nature of the assay: Antibacterial activity against wild type Acinetobacter baumannii by broth microdilution method. The assay is classed as functional. Put shortly:
as §1

Where [22] appears, read: Acinetobacter baumannii, read-out: MIC.
Setting [23] is: Escherichia coli, read-out: MIC.

SMILES strings stand for the structures. In brackets after ≈: the same amount, converted by molar mass.

In general, MIC refers to the smallest concentration in the dilution series that meets the test's criterion for growth inhibition. `CC(C)NCc1cc2cc3c(cc2n1C)OCCc1c-3[nH]c(=O)c(C(=O)O)c1O`: the MIC in assay [1] is 6.3 µg/mL (≈ 15.9 µM); in assay [2], 3.9 µg/mL (≈ 9.81 µM); in assay [3], 1.6 µg/mL (≈ 4.03 µM); in [5] it was 1 µg/mL (≈ 2.52 µM); in assay [6], 2 µg/mL; in assay [7], 0.49 µg/mL (≈ 1.23 µM). The same compound yielded an MIC in assay [8] of 0.49 µg/mL (≈ 1.23 µM). For the same compound, the Ratio in [4] is listed as 2 - 4.

A word on the IC50: it is the concentration that gives 50% inhibition. With `CCNCc1cc2cc3c(cc2n1C)Cc1c-3[nH]c(=O)c(C(=O)O)c1O`, the IC50 in [9] and in [10] was more than 11.1 µM in each case. The MIC in assay [7] and in assay [8] was more than 62.5 µg/mL in each case.

For the compound `CCNCc1cc2c3c(ccc2n1C)-c1[nH]c(=O)c(C(=O)O)c(O)c1CCC3`, the figures for the MIC in assay [7] and in assay [8] were 12.5 µg/mL (≈ 32.8 µM) and 6.3 µg/mL (≈ 16.5 µM), respectively. Moreover, in [10], the IC50 was 19 µM.

A word on the MIC50: it is the lowest concentration that inhibits either 50% of growth or 50% of the strains tested, depending on the study. A word on the MIC90: it is the lowest concentration that inhibits either 90% of growth or 90% of the strains tested, depending on the study. A higher MIC90 goes with weaker potency. Regarding `C[C@H]1COc2c(N3CCN(C)CC3)c(F)cc3c(=O)c(C(=O)O)cn1c23.C[C@H]1COc2c(N3CCN(C)CC3)c(F)cc3c(=O)c(C(=O)O)cn1c23.O` [LEVOFLOXACIN], the MIC in assay [11] was 0.06 to 64 µg/mL; in assay [12], 0.015 to 32 µg/mL; in assay [13], 0.06 to 64 µg/mL; in assay [14], 0.015 to 32 µg/mL; in [15] it was 0.015 to 32 µg/mL; in assay [16], 0.06 to 64 µg/mL. The MIC in assay [17] fell in the range of 0.015 to 32 µg/mL; in [19], 0.06 to 64 µg/mL; in assay [20], 0.06 to 64 µg/mL. Besides, the MIC50 in assay [11] (Acinetobacter baumannii) was determined as 2 µg/mL; in assay [12] (Escherichia coli) it was 0.06 µg/mL; in [13] (Acinetobacter baumannii), 2 µg/mL; in assay [14] (Escherichia coli) it was 0.06 µg/mL; in assay [15] (Escherichia coli) it was 0.06 µg/mL; in assay [16] (Acinetobacter baumannii) it was 2 µg/mL. Also, the MIC50 in [17] (Escherichia coli) was 0.06 µg/mL; in [18], 0.06 µg/mL; in assay [19] (Acinetobacter baumannii), 2 µg/mL; in assay [20] (Acinetobacter baumannii), 2 µg/mL; in assay [21], 2 µg/mL. Also, the MIC90 turned out to be 16 µg/mL in assay [11] (Acinetobacter baumannii); 32 µg/mL in assay [12] (Escherichia coli); 16 µg/mL in assay [13] (Acinetobacter baumannii); 32 µg/mL in [14] (Escherichia coli); 32 µg/mL in [15] (Escherichia coli); 16 µg/mL in [16] (Acinetobacter baumannii). Besides, the MIC90 in assay [17] (Escherichia coli) was 32 µg/mL; in [18] it was 32 µg/mL; in assay [19] (Acinetobacter baumannii) it was 16 µg/mL; in assay [20] (Acinetobacter baumannii), 16 µg/mL; in assay [21], 16 µg/mL.

On to `CCc1c(-c2ccc3c(c2)cc(CNC(C)C)n3C)[nH]c(=O)c(C(=O)O)c1O`, for which the MIC in [1] amounted to 3.1 µg/mL (≈ 8.08 µM); in [2] it was 0.78 µg/mL (≈ 2.03 µM); in assay [3], 0.39 µg/mL (≈ 1.02 µM); in assay [5], 3.1 µg/mL (≈ 8.08 µM); in assay [6], 1.6 µg/mL; in assay [7] it was 0.39 µg/mL (≈ 1.02 µM). The same compound showed an MIC in assay [8] of 1.6 µg/mL (≈ 4.17 µM).

`CCNCc1cc2cc(-c3[nH]c(=O)c(C(=O)O)c(O)c3CC)ccc2n1C`: the MIC in assay [1] is 6.3 µg/mL (≈ 17.1 µM); in assay [2], 0.78 µg/mL (≈ 2.11 µM); in [11] (setting [22]), 0.5 to 32 µg/mL (≈ 1.35 to 86.6 µM); in [3], 0.39 µg/mL (≈ 1.06 µM); in assay [12] (setting [23]), 0.25 to 4 µg/mL (≈ 0.677 to 10.8 µM); in assay [13] (setting [22]), 0.5 to 32 µg/mL (≈ 1.35 to 86.6 µM). In addition, the MIC was 0.25 to 4 µg/mL (≈ 0.677 to 10.8 µM) in [14] (setting [23]); 0.25 to 4 µg/mL (≈ 0.677 to 10.8 µM) in assay [15] (setting [23]); 0.5 to 32 µg/mL (≈ 1.35 to 86.6 µM) in assay [16] (setting [22]); 0.25 to 4 µg/mL (≈ 0.677 to 10.8 µM) in assay [17] (setting [23]); 3.1 µg/mL (≈ 8.39 µM) in [5]; 1.6 µg/mL in assay [6]. Also, the MIC in assay [19] (setting [22]) is 0.5 to 32 µg/mL (≈ 1.35 to 86.6 µM); in assay [7], 0.39 µg/mL (≈ 1.06 µM); in assay [8], 1.6 µg/mL (≈ 4.33 µM); in assay [20] (setting [22]), 0.5 to 32 µg/mL (≈ 1.35 to 86.6 µM). Further, the MIC50 is 2 µg/mL (≈ 5.41 µM) in assay [11] (Acinetobacter baumannii); 1 µg/mL (≈ 2.71 µM) in [12] (Escherichia coli); 2 µg/mL (≈ 5.41 µM) in assay [13] (Acinetobacter baumannii); 1 µg/mL (≈ 2.71 µM) in assay [14] (Escherichia coli); 1 µg/mL (≈ 2.71 µM) in [15] (Escherichia coli); 2 µg/mL (≈ 5.41 µM) in assay [16] (Acinetobacter baumannii). The MIC50 turned out to be 1 µg/mL (≈ 2.71 µM) in assay [17] (Escherichia coli); 1 µg/mL (≈ 2.71 µM) in [18]; 2 µg/mL (≈ 5.41 µM) in assay [19] (Acinetobacter baumannii); 2 µg/mL (≈ 5.41 µM) in assay [20] (Acinetobacter baumannii); 2 µg/mL (≈ 5.41 µM) in assay [21]. In addition, the MIC90 in [11] (Acinetobacter baumannii) was determined as 16 µg/mL (≈ 43.3 µM); in [12] (Escherichia coli), 4 µg/mL (≈ 10.8 µM); in assay [13] (Acinetobacter baumannii), 16 µg/mL (≈ 43.3 µM); in assay [14] (Escherichia coli), 4 µg/mL (≈ 10.8 µM); in assay [15] (Escherichia coli), 4 µg/mL (≈ 10.8 µM); in [16] (Acinetobacter baumannii) it was 16 µg/mL (≈ 43.3 µM). The MIC90 in assay [17] (Escherichia coli) was 4 µg/mL (≈ 10.8 µM); in assay [18], 4 µg/mL (≈ 10.8 µM); in assay [19] (Acinetobacter baumannii), 16 µg/mL (≈ 43.3 µM); in [20] (Acinetobacter baumannii) it was 16 µg/mL (≈ 43.3 µM); in [21], 16 µg/mL (≈ 43.3 µM). In addition, the IC50 was 0.3 µM in assay [9] and 3.3 µM in assay [10].

Take `CC(C)NCc1cc2cc3c(cc2n1C)SCCc1c-3[nH]c(=O)c(C(=O)O)c1O`: the MIC worked out at 3.9 µg/mL (≈ 9.43 µM) in assay [1]; 2 µg/mL (≈ 4.84 µM) in assay [2]; 2 µg/mL (≈ 4.84 µM) in [3]; 3.1 µg/mL (≈ 7.5 µM) in assay [5]; 15.6 µg/mL in assay [6]; 2 µg/mL (≈ 4.84 µM) in assay [7]. The lowest concentration to inhibit growth in [8] (MIC) was 1 µg/mL (≈ 2.42 µM). Moreover, the Ratio in assay [4] is on record as 8 - 16.

For `CCc1c(-c2ccc(N(C)C)cc2)[nH]c(=O)c(C(=O)O)c1O`, the MIC in assay [1] is 6.3 µg/mL (≈ 20.8 µM); in [2], 1.6 µg/mL (≈ 5.29 µM); in assay [3], 3.1 µg/mL (≈ 10.3 µM); in [5], 15.6 µg/mL (≈ 51.6 µM); in assay [6], more than 62.5 µg/mL; in assay [7], 0.78 µg/mL (≈ 2.58 µM). In addition, in [8], the MIC was determined as 15.6 µg/mL (≈ 51.6 µM).

These data come from ChEMBL document CHEMBL4190388, “Discovery and Optimization of Indolyl-Containing 4-Hydroxy-2-Pyridone Type II DNA Topoisomerase Inhibitors Active against Multidrug Resistant Gram-negative Bacteria” (J Med Chem, 2018).
